Measurements: ChEMBL document CHEMBL4665798, “Novel Human Urate Transporter 1 Inhibitors as Hypouricemic Drug Candidates with Favorable Druggability” (J Med Chem, 2020)
Each block holds one compound with its values, some of them ahead of it.

Columns and labels:
Mus musculus = assay: Hypouricemic activity in Kunming mouse model of xanthine/potassium oxonate-induced acute hyperuricemia assessed as decrease in serum uric acid level at 2 mg/kg administered 3 hrs prior to xanthine/potassium oxonate and measured after 6 hrs relative to control; assay type: functional; parameters: scale not given: the % may be the effect or the level left; conditions: time 9 hrs
Outline: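 Male Kunming mice, hyperuricemia induced by intragastric xanthine plus subcutaneous potassium oxonate (0.2 mL each). […] Groups: normal vehicle, untreated model, active control, test. Serum uric acid measured. Decrease ratio = (model SUA − compound SUA)/(model SUA − vehicle SUA).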

[1] = Sub-acute toxicity in Kunming mouse assessed as congestion in hepatic central vein at 50 mg/kg, po administered as single dose every other day for 14 days by H and E staining based assay; assay type: organism-based; conditions: in vivo, 336 h, time 14 day
[2] = MRT (0 to infinity) in Sprague-Dawley rat at 1 mg/kg, iv by LC-MS analysis; assay type: ADME, organism-based; conditions: in vivo
[3] = Half-life in Sprague-Dawley rat at 1 mg/kg, iv by LC-MS analysis; assay type: ADME, organism-based; conditions: in vivo
[4] = AUC (0 to infinity) in Sprague-Dawley rat at 20 mg/kg, po by LC-MS analysis; assay type: ADME, organism-based; parameters: route oral, time infinity, dose 20 mg/kg; conditions: in vivo
[5] = Sub-acute toxicity in female Kunming mouse assessed as increase in body weight at 50 mg/kg, po administered once every second day for 14 days; assay type: organism-based; conditions: in vivo, 336 h, time 14 day
[6] = Sub-acute toxicity in Kunming mouse assessed as clonic convulsion at 50 mg/kg, po administered once every second day for 14 days; assay type: organism-based; conditions: in vivo, 336 h, time 14 day
[7] = Oral bioavailability in Sprague-Dawley rat at 20 mg/kg by LC-MS analysis; assay type: ADME, organism-based; conditions: in vivo
Rattus norvegicus = species on record: Rattus norvegicus; assay: Hypouricemic activity in rat model of xanthine/potassium oxonate-induced acute hyperuricemia assessed as decrease in serum uric acid level relative to control; assay type: functional; parameters: scale not given: the % may be the effect or the level left
[8] = Cmax in Sprague-Dawley rat at 20 mg/kg, po by LC-MS analysis; assay type: ADME, organism-based; parameters: route oral, dose 20 mg/kg; conditions: in vivo
[9] = Tmax in Sprague-Dawley rat at 20 mg/kg, po by LC-MS analysis; assay type: ADME, organism-based; conditions: in vivo
[10] = MRT (0 to infinity) in Sprague-Dawley rat at 20 mg/kg, po by LC-MS analysis; assay type: ADME, organism-based; conditions: in vivo
[11] = Sub-acute toxicity in Kunming mouse assessed as appearance of ruffled fur at 50 mg/kg, po administered once every second day for 14 days; assay type: organism-based; conditions: in vivo, 336 h, time 14 day
[12] = Sub-acute toxicity in Kunming mouse assessed as ballooning degeneration of liver at 50 mg/kg, po administered as single dose every other day for 14 days by H and E staining based assay; assay type: organism-based; conditions: in vivo, 336 h, time 14 day
[13] = Sub-acute toxicity in male Kunming mouse assessed as increase in body weight at 50 mg/kg, po administered once every second day for 14 days; assay type: organism-based; conditions: in vivo, 336 h, time 14 day
[14] = Clearance in Sprague-Dawley rat at 1 mg/kg, iv by LC-MS analysis; assay type: ADME, organism-based; conditions: in vivo
[15] = Sub-acute toxicity in Kunming mouse assessed as hepatocellular condensation of liver at 50 mg/kg, po administered as single dose every other day for 14 days by H and E staining based assay; assay type: organism-based; conditions: in vivo, 336 h, time 14 day
[16] = Acute toxicity in Kunming mouse assessed as induction of abnormal behaviors by measuring clonic convulsion at 500 mg/kg, ig; assay type: organism-based; conditions: in vivo, po
[17] = Acute toxicity in female Kunming mouse assessed as change in body weight at 500 mg/kg, ig measured for 1 week; assay type: organism-based; conditions: in vivo, po, 168 h, time 1 weeks
[18] = Sub-acute toxicity in Kunming mouse assessed as hydropic degeneration of hepatocytes at 50 mg/kg, po administered as single dose every other day for 14 days by H and E staining based assay; assay type: organism-based; conditions: in vivo, 336 h, time 14 day
[19] = molecular target: T1, Solute carrier family 22 member 12 (Homo sapiens, UniProt Q96S37); assay: Inhibition of human URAT1 expressed in HEK293T cells assessed as reduction in [14C]uric acid uptake preincubated for 15 mins followed by [14C]uric acid addition by liquid scintillation counting method; assay type: cell-based
T1 sequence (Q96S37 whole entry): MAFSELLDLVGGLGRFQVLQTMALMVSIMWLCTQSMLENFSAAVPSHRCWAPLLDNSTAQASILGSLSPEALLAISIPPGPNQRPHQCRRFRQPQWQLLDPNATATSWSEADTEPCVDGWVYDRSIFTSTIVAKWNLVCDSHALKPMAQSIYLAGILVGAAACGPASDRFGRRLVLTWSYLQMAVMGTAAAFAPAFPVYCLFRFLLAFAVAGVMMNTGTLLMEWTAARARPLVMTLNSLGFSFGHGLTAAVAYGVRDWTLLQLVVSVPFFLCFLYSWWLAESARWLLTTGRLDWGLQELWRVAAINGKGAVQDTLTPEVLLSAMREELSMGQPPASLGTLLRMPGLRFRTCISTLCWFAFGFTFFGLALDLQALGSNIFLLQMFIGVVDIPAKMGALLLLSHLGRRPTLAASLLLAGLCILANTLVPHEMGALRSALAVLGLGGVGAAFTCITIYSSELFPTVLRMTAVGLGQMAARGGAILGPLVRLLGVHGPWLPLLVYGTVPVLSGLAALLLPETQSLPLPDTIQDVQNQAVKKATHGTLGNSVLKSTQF

[20] = Sub-acute toxicity in Kunming mouse assessed as lethargy at 50 mg/kg, po administered once every second day for 14 days; assay type: organism-based; conditions: in vivo, 336 h, time 14 day
[21] = AUC (0 to t) in Sprague-Dawley rat at 1 mg/kg, iv by LC-MS analysis; assay type: ADME, organism-based; parameters: dose 1 mg/kg; conditions: in vivo
[22] = Acute toxicity in Kunming mouse assessed as induction of abnormal behaviors by measuring anorexia at 500 mg/kg, ig; assay type: organism-based; conditions: in vivo, po
[23] = Sub-acute toxicity in Kunming mouse assessed as anorexia at 50 mg/kg, po administered once every second day for 14 days; assay type: organism-based; conditions: in vivo, 336 h, time 14 day
[24] = AUC (0 to t) in Sprague-Dawley rat at 20 mg/kg, po by LC-MS analysis; assay type: ADME, organism-based; parameters: dose 20 mg/kg; conditions: in vivo
[25] = Acute toxicity in Kunming mouse assessed as death at 500 mg/kg, ig measured for 1 week; assay type: organism-based; conditions: in vivo, po, 168 h, time 1 weeks
[26] = AUC (0 to infinity) in Sprague-Dawley rat at 1 mg/kg, iv by LC-MS analysis; assay type: ADME, organism-based; parameters: time infinity, route intravenous, dose 1 mg/kg; conditions: in vivo
[27] = Half-life in Sprague-Dawley rat at 20 mg/kg, po by LC-MS analysis; assay type: ADME, organism-based; conditions: in vivo
[28] = Acute toxicity in Kunming mouse assessed as induction of abnormal behaviors by measuring lethargy at 500 mg/kg, ig; assay type: organism-based; conditions: in vivo, po
[29] = Sub-acute toxicity in Kunming mouse assessed as death at 50 mg/kg, po administered once every second day for 14 days; assay type: organism-based; conditions: in vivo, 336 h, time 14 day
[30] = Acute toxicity in male Kunming mouse assessed as change in body weight at 500 mg/kg, ig measured for 1 week; assay type: organism-based; conditions: in vivo, po, 168 h, time 1 weeks
[31] = Sub-acute toxicity in Kunming mouse assessed as edema in proximal tubule at 50 mg/kg, po administered as single dose every other day for 14 days by H and E staining based assay; assay type: organism-based; conditions: in vivo, 336 h, time 14 day
Outline: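 Kunming mice, n = 4 per sex, fasted 12 h. Dosed orally on D0, D2, D4, D6, D8, D10 and D12; controls received an equal volume of vehicle. Weighed before each dose. Killed at D14; heart, liver, spleen, lung and kidney taken for haematoxylin and eosin staining.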

[32] = molecular target: T2, Solute carrier family 2, facilitated glucose transporter member 9 (Homo sapiens, UniProt Q9NRM0); assay: Inhibition of GLUT9 (unknown origin)
T2 sequence (Q9NRM0 whole entry): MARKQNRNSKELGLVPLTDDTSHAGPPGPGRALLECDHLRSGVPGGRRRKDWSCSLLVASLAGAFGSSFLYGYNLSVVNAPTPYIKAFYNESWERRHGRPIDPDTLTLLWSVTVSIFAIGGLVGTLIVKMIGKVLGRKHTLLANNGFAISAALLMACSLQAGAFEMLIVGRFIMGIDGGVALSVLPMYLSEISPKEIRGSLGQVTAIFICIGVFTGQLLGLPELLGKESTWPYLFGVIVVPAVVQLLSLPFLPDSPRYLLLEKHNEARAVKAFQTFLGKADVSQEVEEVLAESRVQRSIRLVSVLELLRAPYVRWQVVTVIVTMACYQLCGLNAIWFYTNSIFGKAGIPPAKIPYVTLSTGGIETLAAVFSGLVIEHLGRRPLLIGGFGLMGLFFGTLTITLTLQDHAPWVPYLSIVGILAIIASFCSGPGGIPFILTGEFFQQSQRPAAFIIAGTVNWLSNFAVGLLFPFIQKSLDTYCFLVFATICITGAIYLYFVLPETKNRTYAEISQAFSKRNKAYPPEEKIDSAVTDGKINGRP

SMILES: CC(Sc1nc2cnccc2n1-c1ccc(C2CC2)c2ccccc12)C(=O)O (racemic)
Activity (Mus musculus): 89.62%
Activity [1]: Non-Toxic
MRT inf [2]: 2.86 h
half-life [3]: 138 min
AUC(0-inf) [4]: 65100 ng·h/mL
Activity [5]: Non-Toxic
Activity [6]: Non-Toxic
bioavailability [7]: 93.6%
Activity (Rattus norvegicus): 81.42%
Cmax [8]: 21600 ng/mL
Tmax [9]: 30 min
MRT inf [10]: 4.6 h
Activity [11]: Non-Toxic
Activity [12]: Non-Toxic
Activity [13]: Non-Toxic
clearance [14]: 5.3 mL/min/kg
Activity [15]: Non-Toxic
Activity [16]: Non-Toxic
Activity [17]: Non-Toxic
Activity [18]: Non-Toxic
IC50 [19]: 6.14 µM
Activity [20]: Non-Toxic
AUC(0-t) [21]: 3110 ng·h/mL
Activity [22]: Non-Toxic
Activity [23]: Non-Toxic
AUC(0-t) [24]: 58200 ng·h/mL
Activity [25]: Non-Toxic
AUC(0-inf) [26]: 3320 ng·h/mL
half-life [27]: 186 min
Activity [28]: Non-Toxic
Activity [29]: Non-Toxic
Activity [30]: Non-Toxic

SMILES: O=C(O)C1(Sc2nc3ncccc3n2-c2ccc(C3CC3)c3ccccc23)CCC1
Activity (Mus musculus): 62.18%
Activity [31]: Toxic

IC50 [19]: > 30 µM
SMILES: CC(Sc1nc2cccnc2n1-c1ccc(C2CC2)c2ccccc12)C(=O)O (stereo not given)
Activity (Mus musculus): 42.06%

IC50 [19]: 7.29 µM
IC50 [32]: 32.2 µM
SMILES: O=C(CSc1nnc(Br)n1-c1ccc(C2CC2)c2ccccc12)NS(=O)(=O)c1ccc(F)cc1F
Activity (Mus musculus): 93.78%

SMILES: CC(C)(C)S(=O)(=O)NC(=O)CSc1nnc(Br)n1-c1ccc(C2CC2)c2ccccc12
Activity (Mus musculus): 5.94%

SMILES: CCCS(=O)(=O)NC(=O)CSc1nnc(Br)n1-c1ccc(C2CC2)c2ccccc12
Activity (Mus musculus): 24.06%

SMILES: C[C@H](Sc1nc2ncccc2n1-c1ccc(C2CC2)c2ccccc12)C(=O)O (stereo in doubt; 44a)
Activity (Mus musculus; 2 mg/kg): 12.87%

SMILES: C[C@H](Sc1nc2cnccc2n1-c1ccc(C2CC2)c2ccccc12)C(=O)O (stereo in doubt; 54c)
Activity (Mus musculus; 2 mg/kg): 93.54%

SMILES: CC(C)(Sc1nc2cnccc2n1-c1ccc(C#N)c2ccccc12)C(=O)O
Activity (Mus musculus): 15.24%

SMILES: O=C(O)CSc1nc2ncccc2n1-c1ccc(C2CC2)c2ccccc12
Activity (Mus musculus): 34.5%

SMILES: Cc1cc(C)c(-n2c(SCCCC(=O)O)nc3cccnc32)c(C)c1
Activity (Mus musculus): 13.05%

SMILES: COC(=O)CCSc1nc2ncccc2n1-c1ccc(C#N)c2ccccc12
Activity (Mus musculus): 5.12%

SMILES: CCOC(=O)C1(Sc2nc3ncccc3n2-c2ccc(C#N)c3ccccc23)CCC1
Activity (Mus musculus): 34.56%

SMILES: CCOC(=O)C(C)Sc1nc2cccnc2n1-c1cccc2ccccc12 (stereo not given)
Activity (Mus musculus): -1.84%

SMILES: CCOC(=O)C(C)Sc1nc2ncccc2n1-c1ccc(C2CC2)c2ccccc12 (stereo not given)
Activity (Mus musculus): 35.37%

SMILES: C[C@@H](Sc1nc2cnccc2n1-c1ccc(C2CC2)c2ccccc12)C(=O)O (stereo in doubt; 54b)
Activity (Mus musculus; 2 mg/kg): 32.44%

SMILES: CCOC(=O)C(C)Sc1nc2cccnc2n1-c1c(C)cc(C)cc1C (stereo not given)
Activity (Mus musculus): 22.34%

SMILES: CCOC(=O)CSc1nc2cccnc2n1-c1cccc2ccccc12
Activity (Mus musculus): 4.03%

SMILES: COC(=O)CCSc1nc2cnccc2n1-c1ccc(C#N)c2ccccc12
Activity (Mus musculus): 11.47%

SMILES: O=C(CSc1nnc(Br)n1-c1ccc(C2CC2)c2ccccc12)NS(=O)(=O)C1CC1
Activity (Mus musculus): 17.54%
